Experimental findings from ChEMBL document CHEMBL1144695, “Synthesis and evaluation of novel polyaminocarboxylate-based antitumor agents” (J Med Chem, 2008) are described below.

As a reminder, the IC50 is the concentration needed to halve the response being measured.

Test [1] has as its system HeLa. The test is described as follows: Cytotoxicity against human HeLa cells after 72 hrs by MTS assay. The format is functional, cell-based. The procedure, abridged: (§1)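 Cells attached 24 h before dosing: HeLa at 2000 cells/well in MEM with 10% FBS, and HT29 at 5000 cells/well in RPMI-1640 with 10% FBS. At least five serial dilutions were added for 72 h at 37 °C in 5% CO2. MTS/PMS was then added for 3 h and absorbance read at 490 nm, relative to untreated solvent controls. Runs were at least triplicate, and IC50 came from nonlinear regression.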
In general terms: Formazan colour is commonly taken as a measure of viable cells.

Test [2] concerns MRC5. Nature of the test: Induction of proliferation in human MRC5 cells. The format is functional. Details: unit: fraction of untreated control. The procedure, abridged: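 Normal MRC-5 lung fibroblasts were grown in EMEM with 10% FBS, seeded at 5000 cells/well and allowed 24 h to attach. Chelators at 50 µM were given for 72 h at 37 °C in 5% CO2. Read-out was MTS/PMS for 3 h, with absorbance at 490 nm expressed as a fraction of untreated solvent controls. Runs were at least triplicate.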

For test [3], the system named is HT-29. The test is described as follows: Cytotoxicity against human HT29 cells after 72 hrs by MTS assay. The format is functional, cell-based. The following applies: HT-29, 72 h. A digest of the protocol: as §1

For `O=C(O)CNC(Cc1ccc([N+](=O)[O-])cc1)CN1CCN(CC(=O)O)CCN(CC(=O)O)CC1` (stereo unspecified), the figures for the IC50 in test [1] and in test [3] were 7.1 µM and 5 µM, respectively. The Activity in test [2] was 2.
Molecule `O=C(O)CNC(Cc1ccc(Nc2ccc([N+](=O)[O-])c3nonc23)cc1)CN1CCN(CC(=O)O)CCN(CC(=O)O)CC1` (stereo unspecified) came in with an Activity in test [2] of 2.
In the case of `O=C(O)CNCCN1CCN(CC(=O)O)CCN(CC(=O)O)CC1`, the figures for the half-maximal inhibitory concentration (IC50) in test [1] and in test [3] were 5.7 µM and 4.7 µM, respectively. Also, the Activity in test [2] is on record as 2.
Turning to `O=C(O)CN1CCN(CC(=O)O)CCN(CC(Cc2ccc([N+](=O)[O-])cc2)N(CC(=O)O)CC(=O)O)CC1` (stereo unspecified), the IC50 in test [1] is over 100 µM; in test [3] it was 45.7 µM.
On to `O=C(O)CN1CCN(CCN(CC(=O)O)Cc2ccc([N+](=O)[O-])cc2)CCN(CC(=O)O)CC1`, for which the concentration for half-maximal inhibition (IC50) in test [1] stood at 8.4 µM; in test [3], 6.8 µM. Further, in test [2], the Activity is 2.
As for `O=C(O)CN1CCN(CCN(CC(=O)O)CC(=O)O)CCN(CC(=O)O)CC1`, the Activity in test [2] was 2. For the same molecule, in test [3], half-maximal inhibition (IC50) required 7.3 µM.
On to `O=C(O)CN1CCN(CCN(CC(=O)O)Cc2ccccc2)CCN(CC(=O)O)CC1`, for which the results for the IC50 in test [1] and in test [3] were 4.4 µM and 2.6 µM, respectively. In addition, the Activity in test [2] is on record as 2.
Turning to `CC(=O)N(O)CCCCCNC(=O)CCC(=O)N(O)CCCCCNC(=O)CCC(=O)N(O)CCCCCN` [DEFEROXAMINE], the figures for the IC50 in test [1] and in test [3] were over 50 µM and 36.1 µM, respectively.
Regarding `O=C(O)CN(CCN(CC(=O)O)CC(=O)O)CCN(CC(=O)O)CC(=O)O` [PENTETIC ACID], the results for the IC50 in test [1] and in test [3] were 264 µM and 39.1 µM, respectively.
